From ChEMBL document CHEMBL2385032, “Dual-functional abeo-taxane derivatives destabilizing microtubule equilibrium and inhibiting NF-κB activation” (2013)
Blank lines part the entries; values can stand above or below the compound they belong to. Active and inactive are the calls of the source. The rule behind the calls is not given here.

Key:
[1] = system: HEK-293T; experiment: Inhibition of TNF-alpha induced NF-kapppaB activation in HEK293T cells at 1.25 uM incubated 1 hr prior to TNF-alpha addition measured after 18 hrs by luciferase reporter gene assay; type: cell-based; conditions: Homo sapiens
Summary of the method: (§1)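 HEK 293T cells transiently transfected 12 h with pNFκB-luc and pRL-TK, pretreated 1 h with compound (0.31–2.50 μM) or DMSO, then stimulated with TNF-α 25 ng/mL for 18 h; firefly and Renilla luciferase read by dual-luciferase assay. Data from one of three independent experiments.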

[2] = system: HEK-293T; experiment: Inhibition of TNF-alpha induced NF-kapppaB activation in HEK293T cells at 0.62 uM incubated 1 hr prior to TNF-alpha addition measured after 18 hrs by luciferase reporter gene assay; type: cell-based; conditions: Homo sapiens; summary of the method: as §1
[3] = system: HEK-293T; experiment: Inhibition of TNF-alpha induced NF-kapppaB activation in HEK293T cells at 0.31 uM incubated 1 hr prior to TNF-alpha addition measured after 18 hrs by luciferase reporter gene assay; type: cell-based; conditions: Homo sapiens; summary of the method: as §1
[4] = system: HEK-293T; experiment: Inhibition of TNF-alpha induced NF-kapppaB activation in HEK293T cells incubated 1 hr prior to TNF-alpha addition measured after 18 hrs by luciferase reporter gene assay; type: cell-based; conditions: Homo sapiens; summary of the method: as §1
[5] = system: HCT-116; experiment: Cell cycle arrest in human HCT116 cells assessed as accumulation at G0/G1 phase at 2 uM after 12 hrs by propidium iodide staining-based FACS analysis (reference value: 54.63 to 55.88 %); type: functional
[6] = system: HCT-116; experiment: Cell cycle arrest in human HCT116 cells assessed as accumulation at G0/G1 phase at 1 uM after 12 hrs by propidium iodide staining-based FACS analysis (reference value: 54.63 to 55.88 %); type: functional
[7] = system: HCT-116; experiment: Cell cycle arrest in human HCT116 cells assessed as accumulation at S phase at 2 uM after 12 hrs by propidium iodide staining-based FACS analysis (reference value: 20.48 to 23.62 %); type: functional
[8] = system: HCT-116; experiment: Cell cycle arrest in human HCT116 cells assessed as accumulation at S phase at 1 uM after 12 hrs by propidium iodide staining-based FACS analysis (reference value: 20.48 to 23.62 %); type: functional
[9] = system: HCT-116; experiment: Cell cycle arrest in human HCT116 cells assessed as accumulation at G2/M phase after 12 hrs by propidium iodide staining-based FACS analysis; type: functional
[10] = system: HCT-116; experiment: Cell cycle arrest in human HCT116 cells assessed as reduction in G0/G1 phase after 12 hrs by propidium iodide staining-based FACS analysis; type: functional
[11] = system: HCT-116; experiment: Cell cycle arrest in human HCT116 cells assessed as accumulation at G2/M phase at 1 uM after 12 hrs by propidium iodide staining-based FACS analysis (reference value: 20.40 to 22.32 %); type: functional
[12] = species: Homo sapiens; experiment: Induction of microtubule depolymerization in human PC3 interphase cells at 2 uM after 24 hrs by DAPI staining-based immunofluorescence microscopic analysis; type: cell-based
Summary of the method: (§2)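 PC-3 cells grown on chamber slides 36 h, then treated 24 h (test agents 2, 5 or 10 μM; reference agents 200 nM); fixed in 4% paraformaldehyde, permeabilized with 0.5% Triton X-100, stained with anti-α-tubulin monoclonal plus FITC secondary and DAPI for nuclei; spindle and microtubule morphology by fluorescence microscopy.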

[13] = target: T1, Tubulin (Homo sapiens) (UniProt P68371+Q9H4B7+P0DPH7+P68366+Q13509+Q71U36+P04350+Q3ZCM7+P07437+P68363+Q9BQE3+Q6PEY2+Q13885+Q9BVA1+Q9BUF5); experiment: Inhibition of tubulin (unknown origin) polymerization assessed as destabilization of microtubule at 15 uM by fluorescence assay; type: protein-complex assay
Summary of the method: (§3)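 Cell-free tubulin polymerization kit; tubulin mixed with DMSO control, 500 μM CaCl2, 3 μM paclitaxel or test compounds at 15 or 30 μM; polymerization followed kinetically by fluorescence, excitation 340 nm, emission 420 nm, in a temperature-regulated fluorimeter. Three independent experiments in triplicate.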

[14] = system: HCT-116; experiment: Induction of apoptosis in human HCT116 cells assessed as late apoptotic cells at 2 uM after 24 hrs by AnnexinV-FITC/PI staining-based flow cytometry (reference value: 2.53 %); type: functional
[15] = system: HCT-116; experiment: Induction of apoptosis in human HCT116 cells assessed as early apoptotic cells at 2 uM after 24 hrs by AnnexinV-FITC/PI staining-based flow cytometry (reference value: 2.17 %); type: functional
[16] = system: HCT-116; experiment: Induction of apoptosis in human HCT116 cells assessed as late apoptotic cells at 1 uM after 24 hrs by AnnexinV-FITC/PI staining-based flow cytometry (reference value: 2.53 %); type: functional
[17] = system: HCT-116; experiment: Induction of apoptosis in human HCT116 cells assessed as early apoptotic cells at 1 uM after 24 hrs by AnnexinV-FITC/PI staining-based flow cytometry (reference value: 2.17 %); type: functional
[18] = system: HCT-116; experiment: Induction of apoptosis in human HCT116 cells at 2 uM after 24 hrs by AnnexinV-FITC/PI staining-based flow cytometry; type: functional
[19] = system: HCT-116; experiment: Induction of apoptosis in human HCT116 cells at 1 uM after 24 hrs by AnnexinV-FITC/PI staining-based flow cytometry; type: functional
[20] = system: HCT-116; experiment: Induction of apoptosis in human HCT116 cells after 24 hrs by AnnexinV-FITC/PI staining-based flow cytometry; type: functional, cell-based
[21] = system: T47D; experiment: Cytotoxicity against human T47D cells; type: functional
Summary of the method: (§4)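 NCI-60 human tumor cell line screen run by standard NCI protocol: single-dose prescreen at 10 μM, then multi-dose testing of compounds giving over 50% growth inhibition; GI50 = concentration for 50% growth inhibition.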

[22] = system: DU-145; experiment: Cytotoxicity against human DU145 cells; type: functional; summary of the method: as §4
[23] = system: OVCAR-3; experiment: Cytotoxicity against human OVCAR3 cells; type: functional; summary of the method: as §4
[24] = system: RXF 393; experiment: Cytotoxicity against human RXF393 cells; type: functional; summary of the method: as §4
[25] = system: LOX IMVI; experiment: Cytotoxicity against human LOXIMVI cells; type: functional
[26] = system: SNB-19; experiment: Cytotoxicity against human SNB19 cells; type: functional; summary of the method: as §4
[27] = system: NCI-H322M; experiment: Cytotoxicity against human NCI-H322M cells; type: functional; summary of the method: as §4
[28] = system: HCT-116; experiment: Cytotoxicity against human HCT116 cells; type: functional; summary of the method: as §4
[29] = species: Homo sapiens; experiment: Induction of microtubule depolymerization in human PC3 mitotic cells assessed as abnormal spindles at 2 uM after 24 hrs by DAPI staining-based immunofluorescence microscopic analysis; type: cell-based; summary of the method: as §2
[30] = system: MOLT-4; experiment: Cytotoxicity against human MOLT4 cells; type: functional; summary of the method: as §4
[31] = system: PC-3; experiment: Induction of microtubule polymerization in human PC3 cells assessed as bundled sheet like pattern at 200 nM after 24 hrs by DAPI staining-based immunofluorescence microscopic analysis; type: cell-based; summary of the method: as §2
[32] = target: T1, Tubulin (Homo sapiens); experiment: Induction of tubulin (unknown origin) polymerization at 3 uM by fluorescence assay; type: protein-complex assay; summary of the method: as §3
[33] = system: PC-3; experiment: Induction of microtubule depolymerization in human PC3 cells at 200 nM after 24 hrs by DAPI staining-based immunofluorescence microscopic analysis; type: cell-based; summary of the method: as §2
[34] = target: T1, Tubulin (Homo sapiens); experiment: Induction of tubulin (unknown origin) polymerization at 30 uM by fluorescence assay; type: protein-complex assay; summary of the method: as §3
[35] = system: HEK-293T; experiment: Inhibition of TNF-alpha induced NF-kapppaB activation in HEK293T cells at 1.25 to 5 uM incubated 1 hr prior to TNF-alpha addition measured after 18 hrs by luciferase reporter gene assay; type: cell-based; conditions: Homo sapiens

inhibition [13]: Active
SMILES: C=C1C(=O)C[C@H](OC(C)=O)[C@@]2(C)[C@@H](OC(C)=O)[C@H](OC(=O)c3ccccc3)C3=C(C)[C@@H](OC(=O)[C@H](O)[C@@H](NC(=O)c4ccccc4)c4ccccc4)C[C@@]3(C(C)(C)O)[C@@H](OC(C)=O)[C@H]12
inhibition [1]: 37%
inhibition [2]: 27%
inhibition [3]: 14%
inhibition [4]: Dose-dependent effect
Activity [5]: 44.75%
Activity [6]: 55.02%
Activity [7]: 18.27%
Activity [8]: 14.39%
Activity [9]: Dose-dependent effect
Activity [10]: Dose-dependent effect
Activity [11]: 29.81%
Activity [12]: Active
Activity [14]: 14%
Activity [15]: 5.87%
Activity [16]: 2.82%
Activity [17]: 2.11%
Activity [18]: 20.36%
Activity [19]: 8.54%
Activity [20]: Dose-dependent effect
GI50 [21]: 1860 nM
GI50 [22]: 1.59 µM
GI50 [23]: 1.72 µM
GI50 [24]: 1.29 µM
GI50 [25]: 1860 nM
GI50 [26]: 33.7 µM
GI50 [27]: 18.5 µM
GI50 [28]: 1.28 µM
Activity [29]: Active
GI50 [30]: 0.65 µM

SMILES: C=C1[C@@H](OC(=O)[C@@H](O)[C@H](NC(=O)OC(C)(C)C)c2ccccc2)C[C@H](OC(C)=O)[C@@]2(C)[C@@H](OC(C)=O)[C@H](OC(=O)c3ccccc3)C3=C(C)[C@@H](O)C[C@@]3(C(C)(C)O)[C@@H](OC(C)=O)[C@H]12
GI50 [21]: > 100000 nM
GI50 [22]: 72.4 µM
GI50 [23]: 28.4 µM
GI50 [24]: 26.6 µM
GI50 [25]: > 100000 nM
GI50 [26]: > 100 µM
GI50 [27]: > 100 µM
GI50 [28]: 45.2 µM
GI50 [30]: 83.3 µM

Activity [32]: Active
SMILES: CC(=O)O[C@H]1C(=O)[C@@]2(C)[C@H]([C@H](OC(=O)c3ccccc3)[C@]3(O)C[C@H](OC(=O)[C@H](O)[C@@H](NC(=O)c4ccccc4)c4ccccc4)C(C)=C1C3(C)C)[C@]1(OC(C)=O)CO[C@@H]1C[C@@H]2O [PACLITAXEL]
Activity [31]: Active
GI50 [21]: 10 nM
GI50 [22]: 0.032 µM
GI50 [23]: 0.02 µM
GI50 [24]: 0.05 µM
GI50 [25]: 16 nM
GI50 [26]: 0.04 µM
GI50 [27]: 0.05 µM
GI50 [28]: 0.01 µM
GI50 [30]: 0.032 µM

SMILES: COc1ccc(/C=C\c2cc(OC)c(OC)c(OC)c2)cc1O
Activity [33]: Active

Activity [34]: Active
SMILES: CC(=O)O[C@H]1C[C@H]2OC[C@@]2(OC(C)=O)[C@H]2[C@H](OC(C)=O)[C@]3(C(C)(C)O)C[C@H](OC(=O)[C@H](O)[C@@H](NC(=O)OC(C)(C)C)c4ccccc4)C(C)=C3[C@@H](OC(=O)c3ccccc3)[C@H](OC(C)=O)[C@]12C
inhibition [35]: inactive
GI50 [21]: 38900 nM
GI50 [22]: 21.4 µM
GI50 [23]: 15.5 µM
GI50 [24]: 12.6 µM
GI50 [25]: 21400 nM
GI50 [26]: 33.1 µM
GI50 [27]: 50.1 µM
GI50 [28]: 16.2 µM
GI50 [30]: 42.7 µM
